In ChEMBL document CHEMBL4765302, “Design, synthesis and biological evaluation of novel histone deacetylase1/2 (HDAC1/2) and cyclin-dependent Kinase2 (CDK2) dual inhibitors against malignant cancer” (Eur J Med Chem, 2020):
pIC50: −log10 of the molar value. Active and inactive are the calls of the source. The rule behind the calls is not given here.

Assays:
NCI-H460 [1] = assay: Induction of apoptosis in human NCI-H460 cells assessed as necrotic cells at 2 uM incubated for 48 hrs by annexin V-FITC and PI staining based flow cytometry (reference value: 0.632 %); type: functional
HCT-116 [2] = assay: Induction of apoptosis in human HCT-116 cells assessed as necrotic cells at 1 uM incubated for 48 hrs by annexin V-FITC and PI staining based flow cytometry (reference value: 0.124 %); type: functional
A-375 [3] = assay: Induction of apoptosis in human A-375 cells assessed as late apoptotic cells at 1 uM incubated for 48 hrs by annexin V-FITC and PI staining based flow cytometry (reference value: 2.24 %); type: functional
[4] = Tmax in ICR mouse at 20 mg/kg, ip measured upto 24 hrs by LC-MS/MS analysis; conditions: in vivo
A-375 [5] = assay: Induction of apoptosis in human A-375 cells assessed as necrotic cells at 0.5 uM incubated for 48 hrs by annexin V-FITC and PI staining based flow cytometry (reference value: 0.139 %); type: functional
HCT-116 [6] = assay: Antitumor activity against human HCT-116 cells xenografted in Balb/c mouse assessed as tumor growth inhibition at 25 mg/kg, ip administered for 21 days and measured on day 21 relative to control; type: functional; conditions: HCT-116, ip, 504 h, time 21 day, read-out: GI
In short: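 HCT116 xenografts in BALB/c nude mice. Dosing started when tumours reached 100–300 mm³: intraperitoneal injection once daily for 21 days at 25, 50 or 100 mg/kg, versus blank. Body weight monitored. Tumour growth inhibition computed against blank.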

[7] = Intraperitoneal bioavailability in ICR mouse at 20 mg/kg measured upto 24 hrs by LC-MS/MS analysis; conditions: in vivo, ip
Histone deacetylase 2 = Histone deacetylase 2 (Homo sapiens, UniProt Q92769); assay: Potency index, ratio of IC50 of CS055 to IC50 of compound for inhibition of recombinant human HDAC2 using FLUOR-DE-LYS-Green as substrate incubated for 10 mins followed by substrate addition and measured after 30 mins by fluorescence based assay
Histone deacetylase 2, sequence (Q92769 whole entry): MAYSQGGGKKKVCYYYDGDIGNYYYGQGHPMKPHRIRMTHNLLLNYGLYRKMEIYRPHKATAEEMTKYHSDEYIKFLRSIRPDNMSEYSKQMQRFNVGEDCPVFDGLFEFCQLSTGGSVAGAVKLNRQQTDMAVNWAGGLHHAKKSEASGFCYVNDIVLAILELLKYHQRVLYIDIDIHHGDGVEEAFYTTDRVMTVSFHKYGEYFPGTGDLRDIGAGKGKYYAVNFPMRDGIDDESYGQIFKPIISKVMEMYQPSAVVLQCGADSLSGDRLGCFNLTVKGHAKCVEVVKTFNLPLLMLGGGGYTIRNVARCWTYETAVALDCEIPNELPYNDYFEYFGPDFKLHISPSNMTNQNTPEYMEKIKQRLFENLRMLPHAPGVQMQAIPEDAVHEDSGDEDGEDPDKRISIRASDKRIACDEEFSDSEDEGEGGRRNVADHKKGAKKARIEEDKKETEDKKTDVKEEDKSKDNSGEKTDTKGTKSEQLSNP

[8] = Toxicity in Balb/c mouse xenografted with human HCT-116 cells assessed as reduction in body weight at 25 to 100 mg/kg, ip administered for 21 days and measured on day 21; type: organism-based; conditions: in vivo, 504 h, dose 25-100 mg/kg, time 21 day
In short: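 BALB/c nude mice bearing HCT116 xenografts were dosed once daily by intraperitoneal injection at 25, 50 or 100 mg/kg for 21 days, starting when tumours reached 100-300 mm³. Body weight was tracked over the dosing period and compared with the blank group.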

A-375 [9] = assay: Induction of apoptosis in human A-375 cells assessed as necrotic cells at 2 uM incubated for 48 hrs by annexin V-FITC and PI staining based flow cytometry (reference value: 0.139 %); type: functional
NCI-H460 [10] = assay: Induction of apoptosis in human NCI-H460 cells assessed as late apoptotic cells at 0.5 uM incubated for 48 hrs by annexin V-FITC and PI staining based flow cytometry (reference value: 6.11 %); type: functional
HCT-116 [11] = assay: Induction of apoptosis in human HCT-116 cells assessed as viable cells at 1 uM incubated for 48 hrs by annexin V-FITC and PI staining based flow cytometry (reference value: 93.9 %); type: functional; conditions: read-out: Activity
A-375 [12] = assay: Induction of apoptosis in human A-375 cells assessed as viable cells at 1 uM incubated for 48 hrs by annexin V-FITC and PI staining based flow cytometry (reference value: 96.3 %); type: functional; conditions: read-out: Activity
NCI-H460 [13] = assay: Cytotoxicity against human NCI-H460 cells assessed as effect on cell morphology at 0.5 to 8 micromol incubated for 48 hrs by microscopic analysis; type: functional, cell-based; conditions: dose 0.5-8 µmol
In short: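 Five cancer cell lines treated with compound or DMSO (0.1 %) for 48 h. Morphology inspected by light microscopy at 10× objective.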

HeLa [14] = assay: Induction of apoptosis in human HeLa cells assessed as viable cells at 1 uM incubated for 48 hrs by annexin V-FITC and PI staining based flow cytometry (reference value: 98.5 %); type: functional; conditions: read-out: Activity
NCI-H460 [15] = assay: Induction of apoptosis in human NCI-H460 cells assessed as viable cells at 2 uM incubated for 48 hrs by annexin V-FITC and PI staining based flow cytometry (reference value: 90.4 %); type: functional; conditions: read-out: Activity
HeLa [16] = assay: Induction of apoptosis in human HeLa cells assessed as necrotic cells incubated for 48 hrs by annexin V-FITC and PI staining based flow cytometry; type: functional, cell-based; conditions: dose 0.5-2 µM
A-375 [17] = assay: Induction of apoptosis in human A-375 cells assessed as early apoptotic cells at 1 uM incubated for 48 hrs by annexin V-FITC and PI staining based flow cytometry (reference value: 1.34 %); type: functional
NCI-H460 [18] = assay: Induction of apoptosis in human NCI-H460 cells assessed as early apoptotic cells at 2 uM incubated for 48 hrs by annexin V-FITC and PI staining based flow cytometry (reference value: 2.88 %); type: functional
[19] = molecular target: Cyclin-dependent kinase 2 (Homo sapiens) (UniProt P24941); assay: Inhibition of CDK2 in human A-375 cells at 1 uM incubated for 12 hrs by DAPI and immunofluorescence staining based confocal microscopic analysis; type: cell-based
A-375 [20] = assay: Induction of apoptosis in human A-375 cells assessed as necrotic cells incubated for 48 hrs by annexin V-FITC and PI staining based flow cytometry; type: functional, cell-based; conditions: dose 0.5-2 µM
NCI-H460 [21] = assay: Antiproliferative activity against human H460 cells assessed as reduction in cell growth at 2 uM incubated for 72 hrs by CCK-8 assay relative to control; type: functional
CDK2/Cyclin A2 = CDK2/Cyclin A2 (Homo sapiens, UniProt P24941); assay: Inhibition of recombinant human N-terminal GST-tagged CDK2/CyclinA2 expressed in baculovirus infected Sf21 cells using histone H1 as substrate incubated for 10 mins by luminescence based assay
HCT-116 [22] = assay: Induction of apoptosis in human HCT-116 cells assessed as apoptosis rate at 2 uM incubated for 48 hrs by annexin V-FITC and PI staining based flow cytometry relative to control; type: functional
[23] = AUC (0 to t) in ICR mouse at 4 mg/kg, iv measured upto 24 hrs by LC-MS/MS analysis; type: ADME, organism-based; set-up: route intravenous, dose 4 mg/kg, time <=24; conditions: in vivo
In short: (§1)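 Male ICR mice (N=9). Single dose, either 4 mg/kg intravenous or 20 mg/kg intraperitoneal. Parameters derived: T1/2, Tmax, Cmax, AUC0-t, MRT0-t and CL, with F for the intraperitoneal arm.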

HeLa [24] = assay: Induction of apoptosis in human HeLa cells assessed as viable cells at 2 uM incubated for 48 hrs by annexin V-FITC and PI staining based flow cytometry (reference value: 98.5 %); type: functional; conditions: read-out: Activity
[25] = Half life in ICR mouse at 4 mg/kg, iv measured upto 24 hrs by LC-MS/MS analysis; type: ADME, organism-based; conditions: in vivo; in short: as §1
[26] = MRT (0 to t) in ICR mouse at 20 mg/kg, ip measured upto 24 hrs by LC-MS/MS analysis; conditions: in vivo
HeLa [27] = assay: Induction of apoptosis in human HeLa cells assessed as early apoptotic cells at 0.5 uM incubated for 48 hrs by annexin V-FITC and PI staining based flow cytometry (reference value: 0.528 %); type: functional

Tmax [4]: 2 h | bioavailability [7]: 50.8% | Ratio IC50 (Histone deacetylase 2): 2 | inhibition [19]: Active | pIC50 (CDK2/Cyclin A2): 6.10 | AUC(0-t) at 24 h [23]: 2850 ng·h/mL | half-life [25]: 88.8 min | MRT last at 24 h [26]: 4.54 h
SMILES: Cc1ccc(Nc2nc(Cl)nc3c2ncn3Cc2ccc(C(=O)Nc3ccccc3N)cc2)cc1
Activity (NCI-H460 [1]): 9.03% | Activity (HCT-116 [2]): 0.65% | Activity (A-375 [3]): 83.4% | Activity (A-375 [5]): 0.852% | inhibition in vivo at 25 mg/kg (HCT-116 [6]): 28% | Activity [8]: Non-Toxic | Activity (A-375 [9]): 0.453% | Activity (NCI-H460 [10]): 4.31% | viability at 1 µM (HCT-116 [11]): 13.3% | viability at 1 µM (A-375 [12]): 8.06% | Activity (NCI-H460 [13]): Active | viability at 1 µM (HeLa [14]): 85.2% | viability at 2 µM (NCI-H460 [15]): 31.9% | Activity (HeLa [16]): Dose-dependent effect | Activity (A-375 [17]): 8% | Activity (NCI-H460 [18]): 12% | Activity (A-375 [20]): Dose-dependent effect | inhibition at 2 µM (NCI-H460 [21]): 67.3% | Activity (HCT-116 [22]): 89.6% | viability at 2 µM (HeLa [24]): 77.4% | Activity (HeLa [27]): 4.36%
